Data taken from PubChem BioAssay.
Activity calls are given as the source filed them. Unless noted, no stated cut-off is given here; in the data, active means inhibition above about 30%; inactive means the rest.

Assays:
[1] = Her2 expression decrease, cell viability multiplex – SKBR3 breast tumor cells, AlphaScreen, ATP viability, primary screen (AID 461;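 active means Her2 level under about 52% in both replicate screens, with viability over 70% of control, limit read from the data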;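 on Her2 level: lower value means less Her2 protein in the cells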;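 on viability: percent of carrier control wells set as 100% viability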); conditions: SKBR3 Her2 protein level, 18-24 h, measured here: SKBR3 viability, ATP luminescence, at 10 µM
[2] = target: Receptor tyrosine-protein kinase erbB-2 (Homo sapiens) (UniProt P04626); test: as above; conditions: 18-24 h, at 10 µM, stronger effect = lower value
Chain of Receptor tyrosine-protein kinase erbB-2 (Homo sapiens) (P04626 whole entry, looked up): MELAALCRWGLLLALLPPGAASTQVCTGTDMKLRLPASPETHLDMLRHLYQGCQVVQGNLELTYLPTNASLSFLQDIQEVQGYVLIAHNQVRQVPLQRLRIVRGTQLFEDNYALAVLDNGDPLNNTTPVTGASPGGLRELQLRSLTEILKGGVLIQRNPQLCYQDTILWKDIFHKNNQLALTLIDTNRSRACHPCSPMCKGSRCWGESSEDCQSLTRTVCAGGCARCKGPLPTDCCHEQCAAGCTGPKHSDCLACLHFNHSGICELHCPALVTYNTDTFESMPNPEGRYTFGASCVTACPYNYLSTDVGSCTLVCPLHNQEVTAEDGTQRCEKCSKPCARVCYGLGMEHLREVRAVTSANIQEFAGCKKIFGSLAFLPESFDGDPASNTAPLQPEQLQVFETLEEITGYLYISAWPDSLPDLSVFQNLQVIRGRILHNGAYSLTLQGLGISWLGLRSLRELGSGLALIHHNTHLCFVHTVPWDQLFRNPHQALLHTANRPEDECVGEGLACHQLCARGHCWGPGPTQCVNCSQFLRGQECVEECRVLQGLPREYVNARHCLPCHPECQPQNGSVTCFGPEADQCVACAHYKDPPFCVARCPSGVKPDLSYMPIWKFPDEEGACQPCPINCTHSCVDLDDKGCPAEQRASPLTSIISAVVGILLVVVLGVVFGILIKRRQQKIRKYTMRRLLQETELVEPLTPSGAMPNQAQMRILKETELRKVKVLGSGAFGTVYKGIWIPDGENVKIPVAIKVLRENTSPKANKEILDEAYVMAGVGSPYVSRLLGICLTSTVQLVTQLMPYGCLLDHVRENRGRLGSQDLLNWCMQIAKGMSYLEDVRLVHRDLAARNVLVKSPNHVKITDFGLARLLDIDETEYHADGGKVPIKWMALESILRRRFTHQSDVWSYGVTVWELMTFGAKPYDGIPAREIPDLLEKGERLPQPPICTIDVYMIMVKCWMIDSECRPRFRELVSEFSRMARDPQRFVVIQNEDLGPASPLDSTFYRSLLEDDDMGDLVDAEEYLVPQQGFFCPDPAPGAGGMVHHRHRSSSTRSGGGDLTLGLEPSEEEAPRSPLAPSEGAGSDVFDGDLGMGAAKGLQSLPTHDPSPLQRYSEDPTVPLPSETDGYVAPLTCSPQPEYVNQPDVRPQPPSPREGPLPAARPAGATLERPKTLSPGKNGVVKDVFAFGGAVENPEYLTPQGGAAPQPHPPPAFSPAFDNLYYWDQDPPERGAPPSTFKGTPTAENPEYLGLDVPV

[3] = reduced viability of SK-BR-3 breast cancer cells – cell-based, 24 h, human, pilot screen (AID 572;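 active means viability at or below 10% of carrier control in both of two separate runs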;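 further: compound exposure lasted between 18 and 24 h rather than exactly 24 h; 100% = carrier-treated control wells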); conditions: SK-BR-3 viability, CellTiter-Glo luminescence, at 10 µM, stronger effect = lower value
[4] = HUVEC growth inhibition – cell-based, human, primary screen (AID 575;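 active means viability at or below 30% in both replicate assays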;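 further: 100% = median of untreated cell wells with 0.1% DMSO on each plate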); conditions: HUVEC proliferation, CellTiter-Glo luminescence, 72 h; at 10 µM; stronger effect = lower value
Procedure, shortened: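 Test system – primary HUVEC, no more than 12 passages · Dosing – one dose, 10 µM final, 0.1% DMSO · Times – 72 h treatment at 37 °C · Measured by – ATP-based CellTiter-Glo luminescent read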

[5] = H69AR cell proliferation blockers – human, duplicate replicates, primary screen (AID 580;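 active means viability at or under a set limit in both replicates, limit being median viability minus 3 SD, cut at about 48% in these data, passing the limit was not always enough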;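 further: 100% = mean luminescence of untreated wells and 0% = no signal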); conditions: H69AR lung tumor cells viability, ATP luminescence, 72 h; at 10 µM; stronger effect = lower value
[6] = MRP1 drug-resistance reversers in H69AR cells – cell-based, doxorubicin co-treatment, pilot screen (AID 601;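 active means viability loss from added drug above about 55%, and viability with drug at most 40%, in both replicates, limit read from the data, passing the limit was not always enough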); conditions: CellTiter-Glo, 72 h, at 10 µM; for differential viability (reversal): stronger effect = higher value
[7] = yeast transport mutant growth inhibition pilot in 384-well plates, post-Golgi transport modulator project (AID 636; in the data active means inhibition above about 31%); conditions: absorbance 615 nm, about 18 h, stronger effect = higher value
[8] = growth suppression of yeast trafficking mutant, preliminary HTS, modulators of trafficking downstream of Golgi apparatus project, 1536-format plate, OD 615 nm (AID 637); conditions: yeast transport mutant growth, absorbance 615 nm, 18 h; stronger effect = higher value
[9] = H69AR cells + 2 uM doxorubicin, measured here: viability with 2 uM doxorubicin, stronger effect = lower value
[10] = H69AR cells, compound alone cytotoxicity

| SMILES | viability [1] | Her2 level [2] | viability [3] | viability [4] | viability [5] | differential viability (reversal) ([6]; H69AR cells + 2 uM doxorubicin) | viability [6, 9] | viability [6, 10] | inhibition [7] | inhibition [8] |
| --- | --- | --- | --- | --- | --- | --- | --- | --- | --- | --- |
| COC(=O)c1ccccc1NC(=O)C1CC(=O)N(c2ccccc2)C1 (stereo not given) | 122% | 96% (inactive) | 122% (inactive) | 114% (inactive) | 102% (inactive) | 20.8% (inactive) | 80.9% | 102% | -6.27% (inactive) | 6.77% (inactive) |
| CC(C)[C@H](NC(=O)OC(C)(C)C)c1nnc(SCc2cccc(F)c2)o1 | 90% | 120% (inactive) | 90% (inactive) | 107% (inactive) | 96.4% (inactive) | -1.12% (inactive) | 97.5% | 96.4% | 0.13% (inactive) | 0% (inactive) |
| COc1ccc2cnn(-c3ccccc3)c(=O)c2c1OC | 98% | 91% (inactive) | 98% (inactive) | 126% (inactive) | 103% (inactive) | 18.2% (inactive) | 84.6% | 103% | -1.71% (inactive) | 1.64% (inactive) |
| Cc1cc(C)c2cc3c(ccn3C3OC[C@H](O)[C@H](O)[C@H]3O)cc2n1 (stereo not given in full) | 95% | 105% (inactive) | 95% (inactive) | 90.2% (inactive) | 97.4% (inactive) | 7.18% (inactive) | 90.3% | 97.4% | -1.92% (inactive) | 1% (inactive) |
| Cc1cc(C(=O)OCC(=O)N2c3ccccc3CC2C)c(C)o1 (stereo not given) | 90.5% | 86.5% (inactive) | 90.5% (inactive) | 101% (inactive) | 100% (inactive) | 9.63% (inactive) | 90.8% | 100% | -4.05% (inactive) | -4.75% (inactive) |
| CCOCCCNCC(=O)N1CCN(S(=O)(=O)c2ccc(C)cc2)CC1 | 90% | 99.5% (inactive) | 90% (inactive) | 96.2% (inactive) | 101% (inactive) | 12% (inactive) | 89.4% | 101% | -6.18% (inactive) | -1.45% (inactive) |
| O=C(CCC(=O)c1cccs1)NCc1ccccc1 | 102% | 114% (inactive) | 102% (inactive) | 98.2% (inactive) | 97.8% (inactive) | -0.02% (inactive) | 97.8% | 97.8% | -3.64% (inactive) | -2.22% (inactive) |
| O=C(O)C1CC(=O)N(c2ccc(Br)cc2)C1 (stereo not given) | 81.5% | 122% (inactive) | 81.5% (inactive) | 94.6% (inactive) | 93.8% (inactive) | 4.02% (inactive) | 89.8% | 93.8% | -6.05% (inactive) | -4.1% (inactive) |
| O=C(OCc1nnc(-c2ccc(Cl)cc2)o1)c1ccc(=O)n(Cc2ccccc2)n1 | 84.5% | 84.5% (inactive) | 84.5% (inactive) | 102% (inactive) | 95.1% (inactive) | 13.1% (inactive) | 82.1% | 95.1% | -4.81% (inactive) | -9% (inactive) |
| Cc1ccc(S(=O)(=O)N2CCC(C(=O)NCCN3CCCCCC3)CC2)cc1 | 91% | 93.5% (inactive) | 91% (inactive) | 108% (inactive) | 103% (inactive) | 18.1% (inactive) | 84.6% | 103% | 0.13% (inactive) | 2.13% (inactive) |
| COC(=O)C(C)Oc1ccc2c3c(c(=O)oc2c1)CCCCC3 (stereo not given) | 90% | 94.5% (inactive) | 90% (inactive) | 93.7% (inactive) | 103% (inactive) | 10.5% (inactive) | 92.8% | 103% | 1.05% (inactive) | 5.74% (inactive) |
| CCNC(=O)N1c2ccc(OCC)cc2C(C)=CC1(C)C | 95.5% | 99.5% (inactive) | 95.5% (inactive) | 106% (inactive) | 89.3% (inactive) | -1.44% (inactive) | 90.8% | 89.3% | -7.76% (inactive) | -1.15% (inactive) |
| C=CCn1c(N)c(C(=O)NCCC2=CCCCC2)sc1=S | 85.5% | 92.5% (inactive) | 85.5% (inactive) | 44.6% (inactive) | 83.2% (inactive) | 7.14% (inactive) | 76% | 83.2% | -6.49% (inactive) | -0.95% (inactive) |
| COc1ccccc1-n1c(C)nnc1SCC(N)=O | 127% | 113% (inactive) | 127% (inactive) | 101% (inactive) | 91.6% (inactive) | 13.9% (inactive) | 77.7% | 91.6% | -5.33% (inactive) | -0.65% (inactive) |
| COc1ccccc1OCCn1c(=O)sc2ccccc21 | 95% | 93% (inactive) | 95% (inactive) | 89.6% (inactive) | 99.6% (inactive) | -8.55% (inactive) | 108% | 99.6% | -1.05% (inactive) | -7.94% (inactive) |
| CCn1nnc(-c2ccccc2NC(=O)c2ccc(-n3cnnn3)cc2)n1 | 95.5% | 87% (inactive) | 95.5% (inactive) | 67.7% (inactive) | 75.7% (inactive) | 1.74% (inactive) | 73.9% | 75.7% | -0.79% (inactive) | 1.15% (inactive) |
| COCc1cc(C)nc(SCC(=O)Nc2cccc(C)c2C)c1C#N | 103% | 95.5% (inactive) | 103% (inactive) | 82.3% (inactive) | 94.4% (inactive) | 11.9% (inactive) | 82.5% | 94.4% | -3.16% (inactive) | -0.48% (inactive) |
| COc1ccc(N2CCN(C(=O)CSc3nnc4n3C(C)(C)Cc3ccccc3-4)CC2)cc1 | 96% | 100% (inactive) | 96% (inactive) | 84.3% (inactive) | 88.7% (inactive) | -4.46% (inactive) | 93.1% | 88.7% | -5.79% (inactive) | -1.61% (inactive) |
| COc1cccc(NC(=O)N[C@@H](Cc2ccccc2)C(=O)O)c1 | 94% | 91.5% (inactive) | 94% (inactive) | 93.8% (inactive) | 114% (inactive) | 19.6% (inactive) | 94.5% | 114% | -4.46% (inactive) | 2.06% (inactive) |
| CC1(C)COCN1S(=O)(=O)c1ccc(C(=O)Nc2nnc(-c3ccc(Cl)s3)o2)cc1 | 70.5% | 97% (inactive) | 70.5% (inactive) | 4.41% (active) | 15% (active) | -18.8% (inactive) | 33.8% | 15% | -5.21% (inactive) | -1.43% (inactive) |
| O=C(c1ccccc1)c1coc2ccc(O)c(CN3CCOCC3)c12 | 78.5% | 75.5% (inactive) | 78.5% (inactive) | 115% (inactive) | 88.5% (inactive) | -9.25% (inactive) | 97.8% | 88.5% | -3.42% (inactive) | 5.9% (inactive) |
| CC(=O)Nc1ccc(S(=O)(=O)Nc2nc3n(n2)C(c2ccccc2)CC(=O)N3)cc1 (stereo not given) | 99.5% | 83.5% (inactive) | 99.5% (inactive) | 102% (inactive) | 107% (inactive) | 6.67% (inactive) | 99.9% | 107% | -7.7% (inactive) | -0.32% (inactive) |
| Cc1ccc(C)c(S(=O)(=O)NCc2ccc(C(=O)N3CCN(C)CC3)cc2)c1 | 99.5% | 85.5% (inactive) | 99.5% (inactive) | 89.7% (inactive) | 91.7% (inactive) | 5.15% (inactive) | 86.5% | 91.7% | -5.68% (inactive) | -3% (inactive) |
| CCOc1ccc2cc(C#N)c(SCC(=O)N3CCCC3)nc2c1 | 71.5% | 112% (inactive) | 71.5% (inactive) | 85.3% (inactive) | 87.3% (inactive) | 11.5% (inactive) | 75.8% | 87.3% | 6.45% (inactive) | -3.64% (inactive) |
| CC1(C)CNC(=O)CC(C)(C)N1O | 90% | 129% (inactive) | 90% (inactive) | 101% (inactive) | 95.6% (inactive) | 3.01% (inactive) | 92.6% | 95.6% | -1.43% (inactive) | 0% (inactive) |
| CCCCc1nccn1CCn1ccnc1CCCC | 87% | 85.5% (inactive) | 87% (inactive) | 97% (inactive) | 85.8% (inactive) | -0.88% (inactive) | 86.7% | 85.8% | -3.47% (inactive) | 1.61% (inactive) |
| CCN(C1CCCCC1)S(=O)(=O)c1ccc(OC)c(C)c1 | 99% | 108% (inactive) | 99% (inactive) | 91.5% (inactive) | 93.1% (inactive) | 15.7% (inactive) | 77.4% | 93.1% | -7.92% (inactive) | -13% (inactive) |
| CC1(C)CC(=O)C2=C(C1)OC(N)=C(C#N)C2C1CC=CCC1 (stereo not given) | 108% | 93% (inactive) | 108% (inactive) | 91.4% (inactive) | 81.6% (inactive) | 12.5% (inactive) | 69.1% | 81.6% | -7.53% (inactive) | -2.22% (inactive) |
